Measured values taken from paper PMC3574193 (Journal of medicinal chemistry, 2013).
“Also recorded” adds a separate entry of the source. Each block holds one molecule with its values, some of them ahead of it.

What was measured:
[1] = cited from earlier work
[2] = Preliminary half-life studies in rats; type: in vivo; conditions: data not shown
human Trx W31A mutant = biological target: T1, human Trx W31A mutant (Homo sapiens, UniProt P10599, W31A); assay: In vitro thioredoxin activity assay with W31A mutant; type: biochemical; conditions: W31A mutant of human Trx
T1 sequence (P10599 1-105 W31A): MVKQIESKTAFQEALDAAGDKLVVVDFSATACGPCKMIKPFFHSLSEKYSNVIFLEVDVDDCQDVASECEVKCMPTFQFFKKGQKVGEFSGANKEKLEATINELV
Procedure, shortened: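 Pre-reduced enzyme was desalted by spin column, quantified by A280 and used within 2 h. It was reacted with test compound, 10 µM each, in 0.1 M phosphate-citrate pH 6.0 at room temperature. Aromatic product accumulation was fitted exponentially for kinh/Ki.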

[3] = biological target: T2, extracellular TG2 in T84 enterocytic cells (Homo sapiens, UniProt P21980); assay: Trx-mediated TG2 activation in T84 enterocytic cells; type: cell-based; conditions: 25 µM ERW1041E
T2 sequence (P21980 1-687): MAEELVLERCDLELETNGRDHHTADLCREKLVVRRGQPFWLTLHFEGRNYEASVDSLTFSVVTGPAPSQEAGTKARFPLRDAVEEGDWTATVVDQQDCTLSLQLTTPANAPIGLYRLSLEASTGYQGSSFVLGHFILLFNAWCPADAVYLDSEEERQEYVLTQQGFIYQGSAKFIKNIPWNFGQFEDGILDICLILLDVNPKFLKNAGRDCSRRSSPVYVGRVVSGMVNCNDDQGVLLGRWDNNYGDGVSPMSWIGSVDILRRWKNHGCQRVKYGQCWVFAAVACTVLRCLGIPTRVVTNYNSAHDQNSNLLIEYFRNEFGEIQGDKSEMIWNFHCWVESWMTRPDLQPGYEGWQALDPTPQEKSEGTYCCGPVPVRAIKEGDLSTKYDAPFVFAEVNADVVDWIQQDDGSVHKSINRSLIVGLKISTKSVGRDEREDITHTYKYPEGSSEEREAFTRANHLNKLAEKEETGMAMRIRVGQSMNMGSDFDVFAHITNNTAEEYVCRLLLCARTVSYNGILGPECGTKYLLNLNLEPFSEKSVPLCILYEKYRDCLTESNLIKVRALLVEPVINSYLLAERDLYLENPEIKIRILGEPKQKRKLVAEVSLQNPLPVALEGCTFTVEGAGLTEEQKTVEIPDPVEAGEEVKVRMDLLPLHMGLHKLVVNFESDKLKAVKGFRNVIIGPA

half-life in rats [2]: short half-life
Structure (SMILES): CCC(C)SSc1ncc[nH]1 (stereo not shown) [Compound 1, 2-(sec-butyldisulfanyl)-1H-imidazole]
half-life in humans [1]: extremely short half-life

kinh/Ki with W31A Trx (human Trx W31A mutant): 23700 M⁻¹ s⁻¹
Structure (SMILES): CCC(C)SSc1nc2ccccc2[nH]1 (stereo not shown) [Compound 14, 2-(sec-butyldisulfanyl)-1H-benzo[d]imidazole]

Structure (SMILES): O=C(NC[C@@H]1CC(Br)=NO1)[C@@H]1CCCN1C(=O)OCc1cnc2ccccc2c1 [ERW1041E, (S)-quinolin-3-ylmethyl 2-((((S)-3-bromo-4,5-dihydroisoxazol-5-yl)methyl)carbamoyl)pyrrolidine-1-carboxylate]
effect on Trx mediated 5BP incorporation [3]: fully suppressed; also recorded: completely blocked
